Experimental data published in article PMC6379856 (ACS Chemical Biology, 2019).

Experiments:
endogenous PLA2G16 = biological target: T1, endogenous PLA2G16 (Mus musculus, UniProt Q8R3U1); test: Competitive ABPP with MB064 in cytosol proteome of mouse WAT and BAT; assay type: biochemical; conditions: 10 μM
T1 sequence (Q8R3U1 1-162): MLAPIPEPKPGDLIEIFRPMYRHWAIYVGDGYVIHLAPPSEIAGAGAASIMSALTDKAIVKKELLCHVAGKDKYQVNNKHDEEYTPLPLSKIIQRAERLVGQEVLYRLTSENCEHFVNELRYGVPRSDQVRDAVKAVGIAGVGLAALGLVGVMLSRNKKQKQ
In short: (§1)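 Cytosol proteomes from freshly isolated mouse white and brown adipose tissue were preincubated with test compound (10 µM) or DMSO. They were then labelled with probe MB064, resolved by SDS-PAGE and fluorescence-scanned. The gels were Western blotted with an anti-PLA2G16 antibody to locate native PLA2G16.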

[1] = test system: endogenously expressed serine hydrolases in mouse brain; test: Competitive gel-based ABPP in mouse brain proteomes with FP-TAMRA and MB064; assay type: biochemical
In short: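 Mouse brain membrane and cytosol proteomes were treated with DMSO or test compound at 10 µM. Each was then labelled with MB064 or FP-TAMRA and resolved by SDS-PAGE with fluorescent scanning. Coomassie staining served as the protein loading control.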

RARRES3 = biological target: T2, RARRES3 (Homo sapiens, UniProt Q9UL19); test: Competitive ABPP with probe MB064, cytosol proteome of transfected HEK293T cells; assay type: biochemical
T2 sequence (Q9UL19 1-164): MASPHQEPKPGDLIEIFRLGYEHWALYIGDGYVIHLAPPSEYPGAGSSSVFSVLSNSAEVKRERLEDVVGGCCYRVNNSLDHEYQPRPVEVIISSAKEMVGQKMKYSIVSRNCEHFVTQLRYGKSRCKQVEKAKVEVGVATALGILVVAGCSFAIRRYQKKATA

[2] = test system: other proteins in brown and white adipose tissue; assay type: biochemical, mouse; conditions: 10 μM, probe MB064
In short: as §1

PLA2G16 [3] = biological target: T3, PLA2G16 (Homo sapiens, UniProt P53816); test: Competitive ABPP with probe MB064, cytosol proteome of transfected HEK293T cells; assay type: biochemical
T3 sequence (P53816 1-162): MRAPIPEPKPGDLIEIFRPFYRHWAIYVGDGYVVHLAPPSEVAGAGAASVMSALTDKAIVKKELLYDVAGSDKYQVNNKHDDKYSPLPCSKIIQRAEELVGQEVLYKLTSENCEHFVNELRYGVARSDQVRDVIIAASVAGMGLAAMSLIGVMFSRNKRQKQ

[4] = test system: U2OS cells transfected with human PLA2G16; assay type: cell-based; conditions: 10 μM, 4 or 8 h, serum-free, in situ
In short: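 U2OS cells transfected with human PLA2G16 were exposed in situ, under serum-free conditions, to DMSO vehicle or test compound at 10 µM for 4 or 8 h. Arachidonic acid levels were then measured. Significance was assessed by Student's t-test.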

HepG2 cells = test: Oleic acid-induced lipid droplet formation; assay type: cell-based, human; conditions: 10 μM, 24 h, oleic acid 100 μM
In short: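 HepG2 cells were given oleic acid (100 µM, 24 h) to induce steatosis and treated in situ with test compound (10 µM, 24 h). Lipid droplets were stained with Adipored. Significance was assessed by Student's t-test.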

iNAT = biological target: T4, iNAT (Homo sapiens, UniProt Q96KN8); test: Competitive ABPP with probe MB064, cytosol proteome of transfected HEK293T cells; assay type: biochemical
T4 sequence (Q96KN8 1-279): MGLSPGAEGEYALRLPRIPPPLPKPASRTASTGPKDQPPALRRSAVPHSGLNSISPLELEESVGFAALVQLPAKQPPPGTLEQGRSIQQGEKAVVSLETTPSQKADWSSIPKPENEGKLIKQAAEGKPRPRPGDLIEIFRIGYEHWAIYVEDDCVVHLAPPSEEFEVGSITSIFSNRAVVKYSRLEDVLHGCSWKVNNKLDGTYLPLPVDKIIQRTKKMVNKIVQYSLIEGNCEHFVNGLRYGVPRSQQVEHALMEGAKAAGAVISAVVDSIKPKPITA

PLA2G16 [5] = biological target: T3, PLA2G16; test: PC-A2 fluorescent substrate assay; assay type: biochemical
In short: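 HEK293T cells overexpressing human PLA2G16 supplied the cytosol proteome used as enzyme source. Test compound was tested over a concentration range in the fluorescent PC-A2 phospholipid substrate assay. Dose–response curves were generated (n = 3).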

labeling of native PLA2G16 by MB064 (endogenous PLA2G16) | IC50 (RARRES3) [µM] | PLA2G16 labeling by MB064 (library screen) (PLA2G16 [3]; inhibitor at 10 μM, competitive ABPP) | IC50 (iNAT) [µM] | Ki (PLA2G16 [5]) [µM] | increase in potency compared to compound 1 in the ABPP-assay (PLA2G16 [3]; PLA2G16) [fold] | Compound | labeling of proteins in mouse brain targeted by FP-TAMRA or MB064 ([1]; 10 μM, mouse brain membrane and cytosol proteome) | labeling of other proteins in brown and white adipose tissue [2] | PLA2G16-induced increase in arachidonic acid [4] | selectivity over brain serine hydrolases ([1]; gel-based ABPP assay (Figure S7)) | lipid droplet formation induced by oleic acid (HepG2 cells)
completely abolished | 0.631 | almost completely abolished | – | – | – | O=C(CCc1ccc(Cl)cc1)C(=O)NCCc1ccccc1 [Compound 1, 4-(4-chlorophenyl)-2-oxo-N-phenethylbutan-amide] | did not reduce the labeling of any proteins | not affected | – | – | –
completely abolished | 0.158 | – | 0.0251 | 0.02 | 10 | O=C(CCCc1ccccc1)C(=O)NCCc1ccc(Oc2ccc(C(F)(F)F)cn2)cc1 [LEI110, 2-oxo-5-phenyl-N-(4-((5-(trifluoromethyl)pyridin-2-yl)oxy)-phenethyl)pentanamide] | – | not affected | almost completely abolished | selective | reduction in lipid droplet formation
